Experimental data of several laboratories.
Protocols differ between the studies behind these lines.
Target: Inhibitor of nuclear factor kappa-B kinase subunit epsilon (IKBKE, Homo sapiens, UniProt Q14164)
Sequence (Q14164 1-716, as in one of the studies): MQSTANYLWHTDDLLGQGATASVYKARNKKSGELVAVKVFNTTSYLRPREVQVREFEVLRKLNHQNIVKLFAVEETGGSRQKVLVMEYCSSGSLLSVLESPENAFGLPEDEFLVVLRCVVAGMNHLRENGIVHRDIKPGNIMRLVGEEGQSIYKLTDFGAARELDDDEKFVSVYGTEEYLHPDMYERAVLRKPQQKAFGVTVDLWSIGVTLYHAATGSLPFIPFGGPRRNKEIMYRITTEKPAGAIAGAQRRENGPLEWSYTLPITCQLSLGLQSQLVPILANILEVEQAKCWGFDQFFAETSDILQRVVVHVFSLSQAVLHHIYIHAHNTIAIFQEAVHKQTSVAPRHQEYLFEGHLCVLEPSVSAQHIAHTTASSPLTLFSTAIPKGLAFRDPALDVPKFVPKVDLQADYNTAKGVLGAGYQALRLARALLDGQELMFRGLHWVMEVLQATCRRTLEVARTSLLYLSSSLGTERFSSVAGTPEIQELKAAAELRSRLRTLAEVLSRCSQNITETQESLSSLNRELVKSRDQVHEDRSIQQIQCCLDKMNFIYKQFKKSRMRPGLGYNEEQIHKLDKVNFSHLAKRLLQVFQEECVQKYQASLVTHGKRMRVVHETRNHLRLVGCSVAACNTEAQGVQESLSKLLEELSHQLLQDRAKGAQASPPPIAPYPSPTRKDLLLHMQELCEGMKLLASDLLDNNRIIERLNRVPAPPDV

Compound | effect on | action | technique | tested at | quantity | result
CCCCC(=O)Nc1ccc(-c2ccc3ncn(CCC)c(=O)c3c2)cn1 | binding | – | competition with immobilised ligand | 0.5 µM | remaining binding | 93%
C=CC(=O)N1CCC([C@@H]2CCNc3c(C(N)=O)c(-c4ccc(Oc5ccccc5)cc4)nn32)CC1 | enzyme activity | inhibitor | – | 1 µM | inhibition | 1%
COc1ccc2[nH]c3c4[nH]c5ccc(OC)cc5c4c4c(c3c2c1)C(=O)NC4=O | binding | – | – | 1 µM | remaining binding | 48%
Cc1cc(O)c(-c2ccc([C@@H](C)CN(C)C)cc2)c2c1[nH]c(=O)c1sccc12 | enzyme activity | inhibitor | – | 0.1 µM | inhibition | -7.74%
CO[C@@H]1[C@H](N(C)C(=O)c2ccccc2)C[C@H]2O[C@]1(C)n1c3ccccc3c3c4c(c5c6ccccc6n2c5c31)C(=O)NC4 | enzyme activity | inhibitor | – | 1 µM | inhibition | 97%
Cc1ccc(NC(=O)c2ccnc(C(F)(F)F)c2)cc1-c1cc(OCCO)nc(N2CCOCC2)c1 | binding | – | – | 1 µM | remaining binding | 94%
CC(C)S(=O)(=O)c1ccc2nccc(Nc3ccc4sc(C5CCCC5)nc4c3)c2c1 | enzyme activity | inhibitor | – | 1 µM | activity vs control | 113%
C#Cc1cc(-c2cc(Nc3nc(N[C@@H](C)c4ccc(F)cn4)ncc3Cl)n[nH]2)ccc1C=O | enzyme activity | inhibitor | – | 0.2 µM | inhibition | 14.7%
